In ChEMBL document CHEMBL2202989, “New adamantane phenylalkylamines with σ-receptor binding affinity and anticancer activity, associated with putative antagonism of neuropathic pain” (J Med Chem, 2012):

Key:
Assay type in all cases: functional
BXPC-3 [1] = assay: Cell cycle arrest in human BxPC3 cells assessed as accumulation at S phase at 50 uM after 24 hrs using propidium iodide staining by FACS analysis (reference value: 33 %)
Outline: (§1)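 Cells were plated 24 h before treatment and exposed for 24 h at final 0.5, 5, 15 and 50 μM in 0.5% DMSO, against vehicle-treated controls. Cells were then trypsinised and fixed in cold ethanol for 3 h at 4 °C. They were stained in a mix of RNase (200 μg/mL) and PI (1 mg/mL) for 45 min at room temperature in the dark. Flow cytometry used 488 nm excitation and 10 000 gated cells. Phase percentages were assigned from DNA content.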

BXPC-3 [2] = assay: Growth inhibition of human BxPC3 cells after 48 hrs by SRB assay; conditions: BXPC-3, 48 h
Outline: (§2)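 Cells grown in RPMI 1640 with 5% heat-inactivated FCS, 2 mM L-glutamine and antibiotics, 37 °C, 5% CO2. Seeded at 3500–30000 cells/well and left 24 h before dosing. DMSO solutions added at 10-fold dilutions from 100 to 0.01 μM for 48 h. Cells TCA-fixed and SRB-stained, absorbance read at 540 nm; GI50 derived against the time-zero plate.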

IGROV-1 [3] = assay: Growth inhibition of human IGROV1 cells after 48 hrs by SRB assay; conditions: IGROV-1, 48 h; outline: as §2
PC-3 [4] = assay: Growth inhibition of human PC3 cells after 48 hrs by SRB assay; conditions: PC-3, 48 h; outline: as §2
DU-145 = assay: Growth inhibition of human DU145 cells after 48 hrs by SRB assay; conditions: DU-145, 48 h; outline: as §2
HCT-116 = assay: Growth inhibition of human HCT116 cells after 48 hrs by SRB assay; conditions: HCT-116, 48 h; outline: as §2
OVCAR-5 = assay: Antitumor activity against human OVCAR5 cells xenografted in SCID mouse assessed as tumor growth inhibition at 55 mg/kg, ip administered 5 consecutive days in a week for two cycles measured after 2 cycles relative to control; conditions: OVCAR-5, ip, route intraperitoneal, read-out: TGI
Outline: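 SCID mice carried OVCAR5 xenografts (10^6 cells per inoculum), 16 mice (32 tumors) per group, with ip dosing in 5% Tween 80 from a tumor volume of about 100 mm3. Caliper volume was measured twice weekly and %ΔT/ΔC derived. At termination, primary tumors were weighed and secondary metastases were scored at axillary and bone sites (n = 7−8). Two-tailed t test.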

PC-3 [5] = assay: Induction of apoptosis in human PC3 cells assessed as cleaved caspase3 containing cells at 15 uM by antibody-based FACS analysis (reference value: 3.2 %)
BXPC-3 [6] = assay: Induction of apoptosis in human BxPC3 cells assessed as cleaved caspase3 containing cells at 15 uM by antibody-based FACS analysis (reference value: 8.2 %)
PC-3 [7] = assay: Induction of apoptosis in human PC3 cells assessed as late apoptosis at 15 uM using annexin V/7-AAD by FACS analysis (reference value: 3 %)
Outline: (§3)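 Cells plated 24 h before treatment, then exposed 24 h to 0.5, 5, 15 or 50 μM compound (final DMSO 0.5%); vehicle controls included. Cells scraped and stained with annexin V-FITC and 7-AAD for 15 min on ice in the dark. Flow cytometry with 488 nm excitation, 10,000 gated cells. Early apoptosis was annexin V+/7-AAD−, late was annexin V+/7-AAD+.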

PC-3 [8] = assay: Induction of apoptosis in human PC3 cells assessed as healthy cells at 15 uM using annexin V/7-AAD by FACS analysis (reference value: 91 %)
IGROV-1 [9] = assay: Induction of apoptosis in human IGROV1 cells assessed as early apoptosis at 50 uM using annexin V/7-AAD by FACS analysis (reference value: 9 %)
IGROV-1 [10] = assay: Induction of apoptosis in human IGROV1 cells assessed as early apoptosis at 0.5 uM using annexin V/7-AAD by FACS analysis (reference value: 9 %)
BXPC-3 [11] = assay: Induction of apoptosis in human BxPC3 cells assessed as total apoptotic death at 5 uM using annexin V/7-AAD by FACS analysis (reference value: 18 %); outline: as §3
BXPC-3 [12] = assay: Induction of apoptosis in human BxPC3 cells assessed as early apoptosis at 15 uM using annexin V/7-AAD by FACS analysis (reference value: 9 %)
BXPC-3 [13] = assay: Induction of apoptosis in human BxPC3 cells assessed as healthy cells at 15 uM using annexin V/7-AAD by FACS analysis (reference value: 79 %)
BXPC-3 [14] = assay: Induction of apoptosis in human BxPC3 cells assessed as healthy cells at 5 uM using annexin V/7-AAD by FACS analysis (reference value: 79 %)
PC-3 [15] = assay: Cell cycle arrest in human PC3 cells assessed as accumulation at G1 phase at 5 uM after 24 hrs using propidium iodide staining by FACS analysis (reference value: 36 %)
PC-3 [16] = assay: Cell cycle arrest in human PC3 cells assessed as accumulation at sub G1 phase at 50 uM after 24 hrs using propidium iodide staining by FACS analysis (reference value: 4 %)
PC-3 [17] = assay: Cell cycle arrest in human PC3 cells assessed as accumulation at sub G1 phase at 15 uM after 24 hrs using propidium iodide staining by FACS analysis (reference value: 4 %)
PC-3 [18] = assay: Cell cycle arrest in human PC3 cells assessed as accumulation at sub G1 phase at 5 uM after 24 hrs using propidium iodide staining by FACS analysis (reference value: 4 %)
IGROV-1 [19] = assay: Cell cycle arrest in human IGROV1 cells assessed as accumulation at >G2/M phase at 5 uM after 24 hrs using propidium iodide staining by FACS analysis (reference value: 21 %); outline: as §1
IGROV-1 [20] = assay: Cell cycle arrest in human IGROV1 cells assessed as accumulation at S phase at 15 uM after 24 hrs using propidium iodide staining by FACS analysis (reference value: 29 %)
IGROV-1 [21] = assay: Cell cycle arrest in human IGROV1 cells assessed as accumulation at G1 phase at 15 uM after 24 hrs using propidium iodide staining by FACS analysis (reference value: 27 %); outline: as §1
IGROV-1 [22] = assay: Cell cycle arrest in human IGROV1 cells assessed as accumulation at sub G1 phase at 50 uM after 24 hrs using propidium iodide staining by FACS analysis (reference value: 4 %)
IGROV-1 [23] = assay: Cell cycle arrest in human IGROV1 cells assessed as accumulation at sub G1 phase at 5 uM after 24 hrs using propidium iodide staining by FACS analysis (reference value: 4 %)
BXPC-3 [24] = assay: Cell cycle arrest in human BxPC3 cells assessed as accumulation at >G2/M phase at 0.5 uM after 24 hrs using propidium iodide staining by FACS analysis (reference value: 6 %); outline: as §1
BXPC-3 [25] = assay: Cell cycle arrest in human BxPC3 cells assessed as accumulation at G2 phase at 50 uM after 24 hrs using propidium iodide staining by FACS analysis (reference value: 12 %); outline: as §1
[26] = read-out: LC50 (the source's name)

Question: How did the Activity (BXPC-3 [1]) turn out when `CN1CCN(CCCc2ccc(C(c3ccccc3)C34CC5CC(CC(C5)C3)C4)cc2)CC1` (stereo not drawn) was run?
Answer: 33%

Question: And the GI50 (BXPC-3 [2])?
Answer: 3.41 µM

Question: And the LC50 (BXPC-3 [2])?
Answer: 8.8 nM

Question: And the TGI (BXPC-3 [2])?
Answer: 6.1 µM

Question: And the GI50 (IGROV-1 [3])?
Answer: 4.54 µM

Question: What about the TGI (IGROV-1 [3]) of the same compound?
Answer: 11.9 µM

Question: And the CC50 (IGROV-1 [3]; [26])?
Answer: 74.8 nM

Question: And the GI50 (PC-3 [4])?
Answer: 3.43 µM

Question: What about the TGI (PC-3 [4]) of the same compound?
Answer: 6.72 µM

Question: What about the CC50 (PC-3 [4]; [26]) of the same compound?
Answer: 10 nM

Question: And the GI50 (DU-145)?
Answer: 3.77 µM

Question: And the TGI (DU-145)?
Answer: 7.11 µM

Question: And the CC50 (DU-145; [26])?
Answer: 100 nM

Question: And the GI50 (HCT-116)?
Answer: 3.38 µM

Question: What about the TGI (HCT-116) of the same compound?
Answer: 6.05 µM

Question: And the CC50 (HCT-116; [26])?
Answer: 8.73 nM

Question: What about the inhibition in vivo at 55 mg/kg (OVCAR-5) of the same compound?
Answer: 44.5%

Question: And the Activity (PC-3 [5])?
Answer: 2.5%

Question: And the Activity (BXPC-3 [6])?
Answer: 17.5%

Question: What about the Activity (PC-3 [7]) of the same compound?
Answer: 7%

Question: And the Activity (PC-3 [8])?
Answer: 71%

Question: What about the Activity (IGROV-1 [9]) of the same compound?
Answer: 40%

Question: What about the Activity (IGROV-1 [10]) of the same compound?
Answer: 8%

Question: And the Activity (BXPC-3 [11])?
Answer: 21%

Question: What about the Activity (BXPC-3 [12]) of the same compound?
Answer: 19%

Question: And the Activity (BXPC-3 [13])?
Answer: 35%

Question: And the Activity (BXPC-3 [14])?
Answer: 77%

Question: What about the Activity (PC-3 [15]) of the same compound?
Answer: 36%

Question: And the Activity (PC-3 [16])?
Answer: 12%

Question: And the Activity (PC-3 [17])?
Answer: 25%

Question: What about the Activity (PC-3 [18]) of the same compound?
Answer: 11%

Question: And the Activity (IGROV-1 [19])?
Answer: 20%

Question: And the Activity (IGROV-1 [20])?
Answer: 25%

Question: What about the Activity (IGROV-1 [21]) of the same compound?
Answer: 23%

Question: What about the Activity (IGROV-1 [22]) of the same compound?
Answer: 18%

Question: And the Activity (IGROV-1 [23])?
Answer: 4%

Question: What about the Activity (BXPC-3 [24]) of the same compound?
Answer: 7%

Question: And the Activity (BXPC-3 [25])?
Answer: 9%
